{"source": "ChEMBL document CHEMBL4725354", "about": "(J Med Chem, 2020)", "key": {"[1]": {"biological_target": "T1, Broad substrate specificity ATP-binding cassette transporter ABCG2 (Homo sapiens, UniProt Q9UNQ0)", "T1 sequence (Q9UNQ0 whole entry)": "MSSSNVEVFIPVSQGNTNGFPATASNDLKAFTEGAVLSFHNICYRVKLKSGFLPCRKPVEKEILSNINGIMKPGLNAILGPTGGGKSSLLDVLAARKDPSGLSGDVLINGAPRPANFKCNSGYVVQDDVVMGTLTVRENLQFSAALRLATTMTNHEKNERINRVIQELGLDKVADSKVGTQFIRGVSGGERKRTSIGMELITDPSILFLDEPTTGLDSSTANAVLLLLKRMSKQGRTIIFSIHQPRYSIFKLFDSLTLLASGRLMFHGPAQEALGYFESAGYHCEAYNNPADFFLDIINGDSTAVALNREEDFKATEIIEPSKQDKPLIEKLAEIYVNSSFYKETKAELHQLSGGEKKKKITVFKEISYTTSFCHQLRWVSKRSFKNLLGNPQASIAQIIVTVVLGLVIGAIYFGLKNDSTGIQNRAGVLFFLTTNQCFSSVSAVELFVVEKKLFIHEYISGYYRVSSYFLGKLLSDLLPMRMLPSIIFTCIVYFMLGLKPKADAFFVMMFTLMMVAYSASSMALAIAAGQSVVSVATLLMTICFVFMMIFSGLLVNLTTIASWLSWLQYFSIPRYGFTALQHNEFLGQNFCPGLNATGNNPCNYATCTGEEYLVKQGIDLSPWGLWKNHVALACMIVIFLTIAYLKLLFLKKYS", "experiment": "Inhibition of human ABCG2 expressed in MDCK2 cells co-expressing GFP preincubated for 15 mins followed by pheophorbideA addition and measured after 2 hrs by flow cytometric analysis", "type": "cell-based, MDCK-II", "method_in_brief": "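Pheophorbide A added to 0.5 µM final and incubated 2 h. Read by flow cytometry (ex 488, em 695/50 nm); GFP expression checked at 525/30 nm. IC50 from 3- or 4-parameter logistic fit.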"}, "[2]": {"experiment": "Growth inhibition of MDCK2 cells after 72 hrs by MTT assay", "type": "cell-based, Canis lupus familiaris, MDCK-II", "conditions": "dog; call rule not given here", "method_in_brief": "(§1)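 MTT viability assay. Compound dilutions in culture medium (3.2 to 1000 µM as prepared). About 2,000 cells per well, 72 h at 37 °C, 5% CO2. Culture medium set as 100% and 10% DMSO as 0% viability. MTT added for 1 h, formazan dissolved in DMSO, absorbance read at 570 nm with 690 nm background. GI50 from nonlinear regression of absorbance vs log concentration; at least three independent experiments, duplicates, mean ± SEM.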"}, "[3]": {"experiment": "Growth inhibition of MDCK2 cells over expressing human ABCG2 after 72 hrs by MTT assay", "type": "ADME, cell-based, Canis lupus familiaris, MDCK-II", "conditions": "dog, MDCK2 cells overexpressing human ABCG2", "method_in_brief": "as §1"}, "ABCG2 [4]": {"tested_on": "ABCG2", "experiment": "Therapeutic ratio of GI50 for Growth inhibition of MDCK2 cells over expressing human ABCG2 to IC50 for inhibition of human ABCG2 expressed in MDCK2 cells co-expressing GFP preincubated for 15 mins followed by pheophorbideA addition and measured after 2 hrs by flow cytometric analysis", "type": "toxicity, cell-based", "conditions": "dog, MDCK2 cells overexpressing human ABCG2, probe pheophorbide A; read-out: TI"}, "[5]": {"biological_target": "T1, Broad substrate specificity ATP-binding cassette transporter ABCG2", "experiment": "Inhibition of human ABCG2-mediated multidrug resistance in MDCK2 cells assessed as potentiation of SN-38-induced cytotoxicity by measuring half-maximal cell death acceleration at 10 to 50 nM measured at 5.75 days by MTT assay", "type": "cell-based, MDCK-II", "conditions": "dose 10-50 nM, time 5.7 day; read-out: Activity", "method_in_brief": "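MDCK II cells transfected with human ABCG2–GFP were exposed to SN-38 at 0.5 µM final, alone or with modulator at 0, 10, 25 or 50 nM. Cells were seeded at 10,000 down to 200 per well according to read-out day and kept at 37 °C, 5% CO2. MTT viability was read daily for 7 days. Inflection points of the viability–time curves were regressed against modulator concentration. At least 3 independent experiments, triplicates.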"}, "ABCG2 [6]": {"tested_on": "ABCG2", "experiment": "Therapeutic ratio of GI50 for Growth inhibition of MDCK2 cells over expressing human ABCG2 to IC50 for inhibition of human ABCG2 expressed in MDCK2 cells co-expressing GFP preincubated for 30 mins followed by Hoechst 33342 addition and measured every 60 sec for 120 mins by fluorescence assay", "type": "toxicity, cell-based", "conditions": "dog, MDCK2 cells overexpressing human ABCG2, probe Hoechst 33342; read-out: TI"}, "[7]": {"experiment": "Down regulation of ABCG2 in MDCK2 cells at 10 nM after 4 days by Western blot analysis", "type": "functional, Canis lupus familiaris, MDCK-II", "conditions": "time 4 day", "method_in_brief": "(§2)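 ABCG2-GFP MDCK II cells seeded in T25 flasks (86,000 for 4 days, 17,200 for 7 days). Exposed to modulator (10 nM) and/or SN-38 (0.5 µM) for 4 or 7 days. 15 µg protein run on stain-free 10% SDS-PAGE and transferred to PVDF. Probed with BXP-21 (1:200, overnight, 4 °C) and HRP secondary, ECL detection. Bands normalised to total protein and to the untreated control; one-sample t-test.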"}, "ABCG2 [8]": {"biological_target": "T2, ABCG2 (Homo sapiens, UniProt Q9UNQ0)", "T2 sequence (Q9UNQ0 whole entry)": "T1 sequence (Q9UNQ0 whole entry)", "experiment": "Inhibition of human ABCG2 expressed in MDCK2 cells co-expressing GFP preincubated for 15 mins followed by pheophorbideA addition and measured after 2 hrs by flow cytometric analysis relative to control", "type": "cell-based, MDCK-II", "conditions": "probe pheophorbide A, read-out: Imax"}, "[9]": {"biological_target": "T1, Broad substrate specificity ATP-binding cassette transporter ABCG2", "experiment": "Inhibition of human ABCG2 expressed in MDCK2 cells co-expressing GFP preincubated for 30 mins followed by Hoechst 33342 addition and measured every 60 sec for 120 mins by fluorescence assay", "type": "cell-based, MDCK-II", "method_in_brief": "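MDCK II cells transfected with human ABCG2 cDNA C-terminally fused to GFP. Hoechst 33342 added at 1 µM final. Fluorescence (ex 355, em 460 nm) read every 60 s for 120 min. Steady-state means vs log concentration fitted by 3- or 4-parameter logistic to give IC50.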"}, "MDCK-II [10]": {"tested_on": "MDCK-II", "experiment": "Cytotoxicity against MDCK2 cells assessed as reduction in cell viability at 10 uM after 72 hrs by MTT assay", "type": "cell-based, Canis lupus familiaris", "conditions": "dog", "method_in_brief": "(§3)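 Single-concentration screen at 10 µM in MDCK II BCRP and parental MDCK II cells. MTT assay, 72 h at 37 °C, 5% CO2. Viability referenced to culture medium (100%) and 10% DMSO (0%). Mean ± SEM of at least three independent experiments with duplicates.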"}, "[11]": {"experiment": "Effect on total ABCG2 in MDCK2 cells at 10 nM after 4 to 7 days in presence of SN-38 by Western blot analysis", "type": "ADME, cell-based, Canis lupus familiaris", "conditions": "dog, mdck-ii, 0.01 µM, time 4-7 day", "method_in_brief": "as §2"}, "MDCK-II [12]": {"tested_on": "MDCK-II", "experiment": "Cytotoxicity against MDCK2 cells over expressing human ABCG2 at 10 uM assessed as reduction in cell viability after 72 hrs by MTT assay", "type": "ADME, cell-based, Canis lupus familiaris", "conditions": "dog", "method_in_brief": "as §3"}, "[13]": {"biological_target": "T1, Broad substrate specificity ATP-binding cassette transporter ABCG2", "experiment": "Inhibition of human ABCG2-mediated multidrug resistance in MDCK2 cells assessed as potentiation of SN-38-induced cytotoxicity at 10 nM after 7 days by MTT assay relative to SN-38 alone", "type": "cell-based", "conditions": "mdck-ii, 168 h, 0.01 µM, time 7 day", "method_in_brief": "(§4)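 Time-dependent reversal in ABCG2-GFP MDCK II cells: SN-38 at 0.5 µM with modulator at 0, 10, 25 or 50 nM. Seeding density decreased with assay day (10,000 cells for day 1 down to 200 for day 7). MTT viability read daily for 7 days. Results normalised to medium-only cells or to SN-38 alone. Curve inflection points plotted vs modulator concentration to derive tmax, tmin, ctmin and c½tmax. Triplicates, at least three experiments; multiple t-test.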"}, "[14]": {"biological_target": "T1, Broad substrate specificity ATP-binding cassette transporter ABCG2", "experiment": "Inhibition of human ABCG2-mediated multidrug resistance in MDCK2 cells assessed as potentiation of SN-38-induced cytotoxicity at 10 to 50 nM measured up to 7 days by MTT assay", "type": "cell-based", "conditions": "mdck-ii, 168 h, dose 10-50 nM, time <=7 day", "method_in_brief": "as §4"}, "[15]": {"biological_target": "T1, Broad substrate specificity ATP-binding cassette transporter ABCG2", "experiment": "Inhibition of human ABCG2-mediated multidrug resistance in MDCK2 cells assessed as potentiation of SN-38-induced cytotoxicity at 10 to 50 nM after 5 days by MTT assay", "type": "cell-based", "conditions": "mdck-ii, 120 h, dose 10-50 nM, time 5 day"}, "[16]": {"experiment": "Down regulation of ABCG2 in MDCK2 cells at 10 nM after 7 days by Western blot analysis", "type": "functional, Canis lupus familiaris, MDCK-II", "conditions": "time 7 day", "method_in_brief": "as §2"}, "ABCG2 [17]": {"biological_target": "T2, ABCG2", "experiment": "Inhibition of human ABCG2 expressed in MDCK2 cells co-expressing GFP preincubated for 30 mins followed by Hoechst 33342 addition and measured every 60 sec for 120 mins by fluorescence assay relative to control", "type": "cell-based, MDCK-II", "conditions": "probe Hoechst 33342, read-out: Imax", "method_in_brief": "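MDCK II cells transfected with human ABCG2 cDNA C-terminally fused to GFP. Steady-state means vs log concentration fitted by 3- or 4-parameter logistic to give IC50.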"}, "[18]": {"biological_target": "T1, Broad substrate specificity ATP-binding cassette transporter ABCG2", "experiment": "Inhibition of human ABCG2-mediated multidrug resistance in MDCK2 cells assessed as potentiation of SN-38-induced cytotoxicity by measuring time need to achieve half maximal cell death at 10 to 50 nM measured up to 7 days by MTT assay", "type": "cell-based", "conditions": "mdck-ii, 168 h, dose 10-50 nM, time <=7 day", "method_in_brief": "as §4"}, "[19]": {"biological_target": "ATP-dependent translocase ABCB1 (Homo sapiens, UniProt P08183)", "sequence (P08183 whole entry)": "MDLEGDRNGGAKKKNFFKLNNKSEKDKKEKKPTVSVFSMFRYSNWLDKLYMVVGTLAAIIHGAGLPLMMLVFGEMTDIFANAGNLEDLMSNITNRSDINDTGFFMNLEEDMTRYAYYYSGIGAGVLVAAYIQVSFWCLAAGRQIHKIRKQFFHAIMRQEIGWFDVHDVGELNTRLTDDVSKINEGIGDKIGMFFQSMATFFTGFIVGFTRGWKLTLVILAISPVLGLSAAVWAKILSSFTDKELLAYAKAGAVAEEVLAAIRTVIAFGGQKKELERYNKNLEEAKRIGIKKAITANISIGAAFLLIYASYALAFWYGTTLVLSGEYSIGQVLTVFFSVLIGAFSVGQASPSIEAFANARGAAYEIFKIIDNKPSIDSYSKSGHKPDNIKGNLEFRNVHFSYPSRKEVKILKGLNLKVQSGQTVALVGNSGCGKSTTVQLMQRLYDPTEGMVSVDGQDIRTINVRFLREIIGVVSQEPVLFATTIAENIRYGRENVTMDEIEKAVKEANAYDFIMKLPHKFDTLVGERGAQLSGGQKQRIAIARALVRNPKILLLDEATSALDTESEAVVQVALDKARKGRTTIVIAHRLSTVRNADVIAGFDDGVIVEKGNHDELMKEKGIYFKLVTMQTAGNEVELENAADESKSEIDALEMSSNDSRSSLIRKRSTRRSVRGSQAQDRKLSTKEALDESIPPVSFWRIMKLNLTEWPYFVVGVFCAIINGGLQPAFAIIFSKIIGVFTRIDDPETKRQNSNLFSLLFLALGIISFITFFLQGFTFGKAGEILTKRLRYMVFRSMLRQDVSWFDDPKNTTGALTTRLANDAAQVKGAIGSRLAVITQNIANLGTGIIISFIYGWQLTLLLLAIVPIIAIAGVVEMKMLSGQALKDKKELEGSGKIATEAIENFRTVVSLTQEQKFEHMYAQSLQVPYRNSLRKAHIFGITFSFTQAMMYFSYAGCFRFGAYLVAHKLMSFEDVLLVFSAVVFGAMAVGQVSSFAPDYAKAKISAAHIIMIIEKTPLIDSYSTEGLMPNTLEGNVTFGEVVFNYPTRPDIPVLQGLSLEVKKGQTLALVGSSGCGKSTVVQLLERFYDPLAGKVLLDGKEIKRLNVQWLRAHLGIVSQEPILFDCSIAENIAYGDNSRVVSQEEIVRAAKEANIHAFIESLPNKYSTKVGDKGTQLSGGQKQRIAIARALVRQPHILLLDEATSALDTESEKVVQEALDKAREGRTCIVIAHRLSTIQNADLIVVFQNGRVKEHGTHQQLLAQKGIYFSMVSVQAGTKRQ", "experiment": "Inhibition of human ABCB1 expressed in A2780/ADR cells preincubated for 30 mins followed by calcein AM addition and measured every 60 secs for 60 mins by fluorescence assay", "type": "cell-based", "method_in_brief": "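ABCB1 in A2780/ADR cells (kept resistant by one passage in 1 µM doxorubicin every 10 passages). 30,000 cells per well in Krebs-HEPES buffer, preincubated 30 min at 37 °C with inhibitor. Calcein AM added from a 3.125 µM solution. Fluorescence (ex 485, em 520 nm) read every 60 s for 60 min. Initial linear slopes vs log concentration fitted to give IC50.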"}, "[20]": {"biological_target": "T1, Broad substrate specificity ATP-binding cassette transporter ABCG2", "experiment": "Inhibition of ABCG2 in human MCF7/MX cells at 1 uM incubated for 2 hrs in presence of pheophorbide A by confocal laser scanning microscopic method", "type": "cell-based", "conditions": "mcf7x", "method_in_brief": "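MCF-7/MX cells, 1×10^5 per dish, grown 48 h to 50-60% confluence, then switched to Krebs-HEPES buffer. Pheophorbide A (0.5 µM) applied with inhibitor (1 µM) for 2 h at 37 °C, 5% CO2. Confocal imaging at ex 405 nm, em 662-737 nm, stage at 37 °C; parental MCF-7 imaged for comparison.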"}}}
{"compound": "Cc1cc(Nc2ccc(C#N)c(C)c2)nc(-c2ccccc2)n1", "values": [{"measurement": "IC50", "setting": "[1]", "result": 175, "unit": "nM"}, {"measurement": "GI50 at 72 h", "setting": "[2]", "result": 15700, "unit": "nM"}, {"measurement": "GI50 at 72 h", "setting": "[3]", "result": 15700, "unit": "nM"}, {"measurement": "selectivity ratio at 2 h", "setting": "ABCG2 [4]", "result": 90}, {"measurement": "EC50", "setting": "[5]", "result": 17.2, "unit": "nM"}, {"measurement": "selectivity ratio", "setting": "ABCG2 [6]", "result": 167}, {"measurement": "Activity", "setting": "[7]", "result": 36, "unit": "%"}, {"measurement": "Emax at 2 h", "setting": "ABCG2 [8]", "result": 76, "unit": "%"}, {"measurement": "IC50", "setting": "[9]", "result": 93.5, "unit": "nM"}, {"measurement": "Activity", "setting": "MDCK-II [10]", "result": "Non-Toxic"}, {"measurement": "Activity", "setting": "[11]", "result": "Non-Toxic"}, {"measurement": "Activity", "setting": "MDCK-II [12]", "result": "Non-Toxic"}, {"measurement": "fold change (FC)", "setting": "[13]", "result": 2}, {"measurement": "inhibition (INH)", "setting": "[14]", "result": "Active"}, {"measurement": "inhibition (INH)", "setting": "[15]", "result": "Active"}, {"measurement": "Activity", "setting": "[16]", "result": 24, "unit": "%"}, {"measurement": "Emax at 2 h", "setting": "ABCG2 [17]", "result": 106, "unit": "%"}, {"measurement": "Tmin", "setting": "[18]", "result": 4.25, "unit": "days"}]}
{"compound": "Cc1cc(Nc2ccc3nccnc3c2)nc(-c2ccccc2)n1", "values": [{"measurement": "IC50", "setting": "[1]", "result": 312, "unit": "nM"}, {"measurement": "Emax at 2 h", "setting": "ABCG2 [8]", "result": 100, "unit": "%"}, {"measurement": "Activity", "setting": "MDCK-II [10]", "result": "Non-Toxic"}, {"measurement": "IC50", "setting": "[19]", "result": 13400, "unit": "nM"}, {"measurement": "Activity", "setting": "MDCK-II [12]", "result": "Non-Toxic"}, {"measurement": "inhibition (INH)", "setting": "[20]", "result": "Active"}]}
